Screening results deposited in PubChem by several laboratories.
Rpn11 inh – inhibitors of human proteasome Rpn11. 360,000 compounds, 0.59% hits. human 26S proteasome, Ub4-pepOG fluorescence polarization; 20S core pre-blocked with epoxomicin. O00487. inhibition, % at 20 µM;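 active = inhibition at 20 µM, scaled to each plate's controls, above about 33%, limit read from the data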
IDE inh – cellular human IDE inhibition. 320,000 compounds, 0.41% hits. inhibition, % at 5.59 µM. P14735. AID 434962. HEK cells, FAbetaB cleavage, fluorescence polarization;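 active = percent inhibition above the average of all tested compounds plus 3 SD, set per screening campaign, cut at about 16% in these data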;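 note: IDE supplied by intact live HEK cells; FP after avidin binding of uncleaved biotin substrate so inhibition keeps polarization high; 0% = DMSO wells and 100% = 60 µM reference IDE inhibitor Ii1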
TPT1 inhibitor – inhibitors of Candida albicans tRNA 2'-phosphotransferase TPT1; recombinant caTPT1, FP RNA substrate dephosphorylation; inhibition, % at 5 µM; 300,000 compounds, 0.81% hits;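 active = inhibition above the mean of all tested compounds plus 3 SD, set per screening campaign, cut at about 24% in these data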;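 note: plate controls were DMSO alone for no effect and ferristatin control at 100 nM for full effect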
HNF4A DNA FP – change in binding of human HNF4 alpha to DNA. P41235. activity change, % at 10 µM. HNF4a-FITC DNA binding, fluorescence polarization, 1 h. 360,000 compounds, 0.3% hits; in the data active = activity change above about 30%, passing the limit was not always enough
IDE act – activators of human insulin-degrading enzyme in cells; activation, % at 5.96 µM; P14735; HEK cells, FAbeta-B cleavage, fluorescence polarization; 0% vehicle, 100% cell-free pure enzyme wells; AID 493087; 340,000 compounds, 0.073% hits;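 active = activation above the mean of all tested compounds plus 3 SD, set per screening campaign, cut at about 17% in these data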
CSN deneddyl inh – CSN deneddylation inhibition; Q92905; Purified CSN, SCF-Nedd8-OG deneddylation, fluorescence polarization; inhibition, % at 12.5 µM; 360,000 compounds, 0.38% hits;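 active = pattern-corrected inhibition above about 35%, with an unprinted fluorescence ratio check between 0.5 and 1.5, limit read from the data, passing the limit was not always enough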;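 note: 0% = enzyme with substrate and 100% = substrate without enzyme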
Target sequence (Q92905 whole entry, looked up, one chain of several): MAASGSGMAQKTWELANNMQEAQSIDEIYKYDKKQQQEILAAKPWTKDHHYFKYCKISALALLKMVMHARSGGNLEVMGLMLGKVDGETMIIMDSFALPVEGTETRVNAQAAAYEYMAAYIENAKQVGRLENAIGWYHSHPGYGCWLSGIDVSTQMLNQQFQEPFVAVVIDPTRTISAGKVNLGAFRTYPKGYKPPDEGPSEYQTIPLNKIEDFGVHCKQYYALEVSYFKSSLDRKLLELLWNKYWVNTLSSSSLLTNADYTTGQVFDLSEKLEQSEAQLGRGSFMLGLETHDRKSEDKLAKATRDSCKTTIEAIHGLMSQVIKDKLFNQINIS
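Test system: purified human Csn5 enzyme expressed in HEK293T cells. Amount: 0.24 nM enzyme. Reagent: SCFSkp2-Nedd8OG substrate at 10 nM final. Schedule: 90 min incubation of compound, enzyme and substrate at room temperature. Detection: fluorescence polarization. Read-out: % inhibition of substrate cleavage by Csn5.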
caTPT1 confirm – TPT1 (C. albicans) inhibition, confirmation. shares compounds with TPT1 inhibitor. 2,400 compounds, 74% hits. AID 2149. recombinant caTPT1, fluorescence polarization, RNase T1 coupled. inhibition, % at 5 µM;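 active = inhibition above the primary screen limit, the mean inhibition of all tested compounds plus 3 SD, cut at about 25% in these data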
RNase T1 counter – RNase T1 inhibition in TPT1 counter-screen; RNase T1 cleavage, fluorescence polarization, 1536-well; 2,400 compounds, 83% hits; inhibition, % at 5 µM; shares compounds with TPT1 inhibitor;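 active = inhibition above the solvent-only control well mean plus 3 SD, limit set per screening run, cut at about 23% in these data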;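 note: plate controls were DMSO wells with enzyme for no effect and wells without RNase T1 for full effect; inhibitors block cleavage so intact labeled substrate keeps polarization high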
Target sequence (P00651 whole entry, looked up): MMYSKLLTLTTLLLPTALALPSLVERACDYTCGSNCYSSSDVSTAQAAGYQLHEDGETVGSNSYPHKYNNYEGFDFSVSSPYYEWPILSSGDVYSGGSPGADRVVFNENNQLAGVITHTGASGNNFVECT
* marks the source's active call; other numbers are inactive results. The list is not random: actives were taken first. Their share in the collection is about 1.7%.

For CCOc1ccc2nc(N3C(=O)/C(=C/c4ccccc4)NC3=S)sc2c1 the results were IDE inh -0.5, TPT1 inhibitor 25.7*, HNF4A DNA FP -0.6, IDE act -1.4, CSN deneddyl inh 19.4, caTPT1 confirm 35.3* and RNase T1 counter 45.1*.
For c1ccc(-c2nnc(SCc3nc4ccccc4[nH]3)n2Cc2ccco2)cc1 the results were Rpn11 inh 7.7, IDE inh 8.8, TPT1 inhibitor 4.0, HNF4A DNA FP 3.8, IDE act -6.0 and CSN deneddyl inh 2.6.
Screening CC(C)[C@H](NC(=O)OC(C)(C)C)c1cc(C(=O)NC2CC2)c(N)s1 returned HNF4A DNA FP 10.2 and CSN deneddyl inh 2.1.
`COc1ccc(C2C(C#N)=C(N)SC(N)=C2C#N)cc1OC` gave IDE inh 13.2, TPT1 inhibitor 102.7*, HNF4A DNA FP 115.6, IDE act -14.9, CSN deneddyl inh 36.8, caTPT1 confirm 70.6* and RNase T1 counter 81.5*.
Screening O=C1Nc2ccccc2/C1=C/c1cccnc1 returned Rpn11 inh 3.6, IDE inh 0.5, TPT1 inhibitor -0.1, HNF4A DNA FP 0.0, IDE act 2.8 and CSN deneddyl inh -0.9.
N#Cc1ccc(C(=O)Nc2ccc3ccccc3c2)cc1 was read as Rpn11 inh 4.5, IDE inh 10.0, TPT1 inhibitor 3.9, HNF4A DNA FP 0.3, IDE act -3.7 and CSN deneddyl inh 4.2.
CCOc1ccc2nc(N3CCCCCC3)sc2c1 was read as Rpn11 inh -2.7, IDE inh 6.9, TPT1 inhibitor 0.7, HNF4A DNA FP 0.7, IDE act 2.6 and CSN deneddyl inh 3.5.
Screening NC(=O)CC(NC(=O)Cc1ccc(Cl)cc1)c1ccc(NC2CCCCC2)c([N+](=O)[O-])c1 (stereo not given) returned Rpn11 inh 21.5, IDE inh -2.1, TPT1 inhibitor 0.7, HNF4A DNA FP 4.0, IDE act -1.7 and CSN deneddyl inh 96.9.
CCOc1ccc(NC(=O)COC(=O)c2c[nH]c3ccccc23)cc1 was read as Rpn11 inh -0.2, HNF4A DNA FP 0.9 and CSN deneddyl inh -2.9.
For COC(=O)Cn1ccnc1[N+](=O)[O-] the results were Rpn11 inh -2.2, HNF4A DNA FP -1.5 and CSN deneddyl inh 0.2.
CN1CCc2c(sc3nc(SCC(N)=O)n(-c4ccc(Cl)cc4)c(=O)c23)C1 was read as Rpn11 inh 81.4*, IDE inh 6.0, TPT1 inhibitor 85.9*, HNF4A DNA FP 43.4*, IDE act -2.2, CSN deneddyl inh 21.2, caTPT1 confirm 64.4* and RNase T1 counter 77.9*.
CSCCC(C(=O)NC(C)(C)C)n1c(-c2cccc(NC(C)=O)c2)nc2ccccc21 (stereo not given) was read as HNF4A DNA FP 3.4 and CSN deneddyl inh -5.1.
COc1ccccc1-c1noc2c1C(=O)N(Cc1cn(Cc3ccccc3)nn1)CC2 was read as Rpn11 inh 5.1, HNF4A DNA FP -3.8 and CSN deneddyl inh 0.1.
`O=C(CCCN1C(=O)NC2(CCCC2)C1=O)Nc1ccc(Cl)c(S(=O)(=O)N2CCOCC2)c1` gave Rpn11 inh 0.3, HNF4A DNA FP -0.5, IDE act 1.9 and CSN deneddyl inh 0.1.
Screening COc1ccc(OC)c(NC(=O)C2(C)CCN2C(=O)Cc2ccc(Cl)cc2Cl)c1 (stereo not given) returned Rpn11 inh 1.8, HNF4A DNA FP 0.9 and CSN deneddyl inh 0.0.
Screening COc1ccc(Nc2ccc(S(=O)(=O)N3CCCCC3)cc2[N+](=O)[O-])cc1 returned Rpn11 inh -3.1, IDE inh -6.2, TPT1 inhibitor 66.9*, HNF4A DNA FP -3.8, IDE act 7.5, CSN deneddyl inh -2.3, caTPT1 confirm 5.9 and RNase T1 counter 9.2.
`O=C(/C=C/c1ccccc1Cl)c1ccccc(=O)c1O` gave Rpn11 inh 14.8, IDE inh -1.3, TPT1 inhibitor -1.2, HNF4A DNA FP -4.2, IDE act 4.5 and CSN deneddyl inh 19.1.
Screening COc1ccc(CC(=O)Nc2cccc(-c3nnc(-c4ccccc4)o3)c2)cc1OC returned Rpn11 inh 4.4, HNF4A DNA FP 10.8, IDE act -4.0 and CSN deneddyl inh -1.8.
Screening Oc1c(/C=C/C=C/C=Nc2ccccc2)sc(=S)n1Cc1ccccc1 returned IDE inh 6.8, TPT1 inhibitor 43.3*, HNF4A DNA FP 43.1*, CSN deneddyl inh 25.1, caTPT1 confirm 27.6* and RNase T1 counter 38.9*.
For COc1ccc(-n2c(C)cc(/C=C3/SC(=S)N(C)C3=O)c2C)cc1 the results were IDE inh 6.3, TPT1 inhibitor 28.3*, HNF4A DNA FP 51.5*, IDE act -3.4, CSN deneddyl inh 15.8, caTPT1 confirm 63.2* and RNase T1 counter 74.6*.
For COC(=O)c1c(-c2ccccc2Cl)noc1/C=C/N(C)C the results were Rpn11 inh 5.8, IDE inh 1.5, TPT1 inhibitor 131.1*, HNF4A DNA FP 1.2, IDE act -11.9, CSN deneddyl inh -1.2, caTPT1 confirm 28.1* and RNase T1 counter 34.9*.
`O=[N+]([O-])c1ccc(Nc2c3ccccc3nc3ccccc23)cc1` gave Rpn11 inh -3.7, HNF4A DNA FP -1.6, IDE act -3.0 and CSN deneddyl inh 9.0.
For CN1/C(=C/C2CC(=O)N(c3ccc([N+](=O)[O-])cc3)C2=O)C(C)(C)c2ccccc21 (stereo not given) the results were Rpn11 inh 13.5, IDE inh -3.8, TPT1 inhibitor 24.8*, HNF4A DNA FP 0.9, IDE act 1.9, CSN deneddyl inh 5.4, caTPT1 confirm 13.7 and RNase T1 counter 19.9.
For COCCNC(=O)C1(C)CCCN(C(=O)c2ccc(C#N)cc2)C1 (stereo not given) the results were Rpn11 inh -5.9, HNF4A DNA FP 2.9 and CSN deneddyl inh -4.4.
`Cc1ccc(N/C=C/C(=O)c2ccco2)c(O)c1` gave Rpn11 inh 39.1, IDE inh -9.9, TPT1 inhibitor 29.3*, HNF4A DNA FP 8.8, IDE act -1.9, CSN deneddyl inh 1.6, caTPT1 confirm 46.3* and RNase T1 counter 55.2*.
`COc1ccc(O)c(/C=C2/SC(=S)N(Cc3ccccc3)C2=O)c1` gave IDE inh 14.0, TPT1 inhibitor 93.2*, HNF4A DNA FP 108.5, IDE act -5.8, CSN deneddyl inh 85.8, caTPT1 confirm 103.8* and RNase T1 counter 102.8*.
